Hits are enriched below; roughly 2% of the tested compounds scored in any of these assays.
IMP-1 inh: IMP-1 metallo-beta-lactamase inhibitors, primary screen, biochemical, epi-absorbance readout, Pseudomonas aeruginosa enzyme. AID 1556, 2009. inhibition, % at 5.6 µM. hit rate 0.45% among 290,000. purified IMP-1, nitrocefin hydrolysis, epi-absorbance fluorescence. metallo-beta-lactamase IMP-1 (Pseudomonas aeruginosa);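 active = inhibition above the mean plus 3 SD of all compounds in the same screening run, cut at about 4.5% in these data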
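System: Purified IMP-1 | Read-out basis: Percent enzyme inhibition | Controls: IMP-1 with DMSO as 0%, enzyme-free DMSO as 100% | Replicates: One well per compound | Doses: 5.6 µM nominal single concentration | Detection: Epi-absorbance fluorescence, 480 nm excitation, 530 nm emission | Incubation: 25 °C, 15 min preincubation, 25 min reaction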
PLC-gamma1 inh: PLC-gamma1 enzyme inhibitors, primary screen, biochemical, fluorescence, purified enzyme | hit rate 0.84% among 370,000 | 1-phosphatidylinositol 4,5-bisphosphate phosphodiesterase gamma-1 (Homo sapiens), P19174 | fluorogenic substrate | inhibition, % at 12.2 µM | AID 720700, 2013; in the data active = inhibition above about 9.5%
PvdQ acylase: P. aeruginosa PvdQ acylase inhibitors, primary screen, biochemical, fluorescence, plate reader and imaging, single point. purified PvdQ acylase. inhibition, % at 10 µM. hit rate 0.063% among 340,000. AID 488965, 2010; in the data active = inhibition above about 30%, passing the limit was not always enough
PLC-beta3 inh: human PLC-beta3 inhibitors, primary screen, biochemical, fluorescence. 1-phosphatidylinositol 4,5-bisphosphate phosphodiesterase beta-3 (Homo sapiens), Q01970. Purified PLC-beta3, fluorogenic substrate. inhibition, % at 12.2 µM. hit rate 0.18% among 370,000; in the data active = inhibition above about 11%
VIM-2 inhibitor: VIM-2 metallo-beta-lactamase inhibitors, primary screen, biochemical, epi-absorbance readout, Pseudomonas aeruginosa enzyme. purified VIM-2, nitrocefin hydrolysis, epi-absorbance fluorescence. hit rate 0.89% among 290,000. inhibition, % at 5.6 µM;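 active = inhibition above the mean of all tested compounds plus 3 SD, cutoff set per screening run, cut at about 7.5% in these data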;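 note: red hydrolysis product quenches plate fluorescence so inhibitors raise well fluorescence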
Of the large screens only hits and unclear results are named; the others gave an inactive call.

O=C1[C@@H](Oc2ccccc2)[C@@H](c2cccnc2)N1c1ccccc1	none (no result: IMP-1 inh, VIM-2 inhibitor)
CC(C)(C)C(=O)C(Oc1cccc2nonc12)n1cncn1 (centres undefined)	IMP-1 inh 35
NC(=O)CCn1c(C(=O)c2cc(Cl)c(N)c(Cl)c2)c2ccccc2[n+]1[O-]	VIM-2 inhibitor 7.8
Cc1nc2nc(-c3cccnc3)nn2c(C)c1Cl	VIM-2 inhibitor 11
COc1cccc(/C=N/Nc2nn3cnnc3c3ccccc23)c1	VIM-2 inhibitor 12
CCCc1cc(=O)oc2cc(C)cc(OCC(=O)NCc3ccccn3)c12	none
O=C(Cc1cccs1)Nc1cccc(C(=O)Nc2ccco2)c1	PLC-beta3 inh 13
COC(=O)C1CN(Cc2cn(Cc3ccc(OC)cc3)nn2)CCS(=O)(=O)N1Cc1ccc(OC)cc1 (centres undefined)	none (no result: IMP-1 inh, PvdQ acylase, VIM-2 inhibitor)
CN1CCN(c2ncnc3c2sc2nc(N4CCOCC4)c4c(c23)CCC4)CC1	none (no result: PLC-gamma1 inh, PvdQ acylase, PLC-beta3 inh)
O=C(CSc1nc2ccccc2s1)NNC(=S)Nc1ccccc1	VIM-2 inhibitor 9.7
O=c1[nH]c(=O)n(Cc2ccccc2)c2c1CCC2	IMP-1 inh 5.0
CN(Cc1c(O)ccc2c1oc(=O)c1ccccc12)C1CCCCC1	VIM-2 inhibitor 8.7
O=C(O)Cc1cn(Cc2ccc(F)cc2)c2ccccc12	none
O=C(OC12CCCN(C1)/C(=C/c1cccc(Cl)c1)C2)c1ccno1 (centres undefined)	none (no result: IMP-1 inh, PvdQ acylase, VIM-2 inhibitor)
COC(=O)c1cccc(Cn2ccc3ccc(-c4ccc5ccn(C(=O)c6ccc(C)cc6)c5c4)cc32)c1	none (no result: IMP-1 inh, PvdQ acylase, VIM-2 inhibitor)
C=CCN1CCN(C(=O)c2cc3c(s2)CCC(CC)C3)CC1 (centres undefined)	PLC-gamma1 inh 9.7
Cn1nnnc1SC1CC(=O)N(c2ccccc2)C1=O (centres undefined)	none
CCOC(=O)C1(Cc2ccccc2)CCN(Cc2ccc(C(F)(F)F)cc2)CC1	none (no result: IMP-1 inh, PvdQ acylase, VIM-2 inhibitor)
Cc1nc2c3cc(Cl)ccc3n(CCN3CCCCC3)c2s1	IMP-1 inh 5.1
CCc1c(C)c(C#N)c2nc3ccccc3n2c1NCC1CCCO1 (centres undefined)	VIM-2 inhibitor 7.8
CCOC(=O)c1c(C)cc(C)n2c1nc1ccccc12	VIM-2 inhibitor 11
Cc1cc2cc(CN(Cc3cccs3)C(=S)NCc3ccco3)c(=O)[nH]c2cc1C	VIM-2 inhibitor 8.6
C=CC[C@@H](Cc1ccc(F)cc1)C(=O)OC[C@@H]1CCCN1C(=O)[C@H](CC=C)CC(=O)N[C@H](CO)Cc1ccccc1	PLC-gamma1 inh 9.7, PLC-beta3 inh 12 (no result: IMP-1 inh, VIM-2 inhibitor)
CCOC(=O)C1CCCN(C2=C(NS(=O)(=O)c3ccc(Br)cc3)C(=O)c3ccccc3C2=O)C1 (centres undefined)	VIM-2 inhibitor 8.2
c1cncc(CNc2ncnc3sc4c(c23)CCCC4)c1	none
COC(=O)C1CN(Cc2ccc(F)cc2)CCS(=O)(=O)N1Cc1ccc(C)cc1 (centres undefined)	none (no result: IMP-1 inh, PvdQ acylase, VIM-2 inhibitor)
CC(=O)Nc1ccc(Nc2cc(C)nc3ccccc23)cc1	none (no result: IMP-1 inh, VIM-2 inhibitor)
COC(=O)Cn1c2nc3ccccc3nc2c2cccc(C)c21	none
Fc1ccc(-c2cc(C(F)(F)F)nc(-n3cncn3)n2)cc1	VIM-2 inhibitor 9.7
CCn1cc([N+](=O)[O-])c(C(=O)Nc2ccn(Cc3ccccc3)n2)n1	VIM-2 inhibitor 12
COc1cc2c(c(OC)c1OC)C1(CCCCC1)CC2NCC=C(C)C (centres undefined)	none (no result: IMP-1 inh, PvdQ acylase, VIM-2 inhibitor)
CC1=C(O)C(=O)C(C2=C(O)C(=O)C(C)=C(O)C2=O)=C(O)C1=O	PLC-gamma1 inh 47 (no result: IMP-1 inh, VIM-2 inhibitor)
OCCCNc1c2ccccc2nc2ccccc12	VIM-2 inhibitor 8.3
COC(=O)[C@]12C[C@H](CC(=O)N3CCOCC3)C(=O)N(Cc3ccc(Cl)cc3Cl)C1=C[C@H](C(C)(C)C)O[C@@H]2C	none (no result: IMP-1 inh, PvdQ acylase, VIM-2 inhibitor)
CN1CCN(c2ccc(NC(=O)c3ccc(Oc4ccccc4)cc3)cc2)CC1	VIM-2 inhibitor 8.3
COc1ccc(-n2nnnc2SCC(=O)c2ccc(O)c(O)c2)cc1	none
COCC(C)n1c(SCC(=O)Nc2cc(C)on2)nc2ccccc2c1=O (centres undefined)	none (no result: IMP-1 inh, VIM-2 inhibitor)
COc1ccc(O)c(-c2[nH]ncc2C(=O)c2cccc(C)c2)c1	IMP-1 inh 5.1
COC(=O)C1CN(C2CCCC2)CCS(=O)(=O)N1Cc1cn(Cc2ccccc2)nn1 (centres undefined)	none (no result: IMP-1 inh, PvdQ acylase, VIM-2 inhibitor)
C#CCCCN([C@H](C(=O)OC)C(C)C)S(=O)(=O)c1ccc(F)cc1Br	none (no result: IMP-1 inh, PvdQ acylase, VIM-2 inhibitor)
CCN(c1ccc2c(c1)OCO2)S(=O)(=O)c1cc(Br)cc2c1N(C(C)=O)CC2	IMP-1 inh 7.4
